We go through 26 molecules from ChEMBL document CHEMBL1121872, “Mesoionic xanthine analogues: phosphodiesterase inhibitory and hypotensive activity” (J Med Chem, 1981).

The target of test [1] is T1, Heart phosphodiesterase (Bos taurus, UniProt Q01061+P14100+E1BN64). Kind of test: In vitro inhibition of bovine heart phosphodiesterase (PDE I). The format is protein assay. The procedure, abridged: (§1)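 Bovine heart phosphodiesterase (Klee method) with 1 μM [3H]cAMP as substrate. Poorly soluble compounds were dissolved in 95% EtOH, 2.5% final, then diluted with buffer. […] I50 is the concentration where V0/V = 2, read from a V0/V vs. concentration plot. Each value averages two consecutive runs, in duplicate or triplicate.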

For a further test, the species on record is Bos taurus. Kind of test: Compound was evaluated for potency against c-AMP phosphodiesterase relative to theophylline. The essentials:
(§2)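 Bovine heart PDE (Klee method) with 1 μM [3H]cAMP. […] Compounds needing ethanol (2.5% final) are compared with a theophylline control run with ethanol; the others with one run without ethanol. Potency is expressed relative to that theophylline control.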

The subject of test [2] is Rattus norvegicus. Kind of test: Decrease in arterial blood pressure in anesthetized rats at 15 mg/kg after intravenous femoral injection. Also on record: unit not given here. The format is functional, Artery.
Test [3] relates to Rattus norvegicus. Kind of test: Decrease in arterial blood pressure in anesthetized rats at 10 mg/kg intravenous femoral injection. Also on record: unit not given here. It counts as functional, Artery.
The subject of test [4] is Rattus norvegicus. Kind of test: Decrease in arterial blood pressure in anesthetized rats at 5 mg/kg intravenous femoral injection. The format is functional, Artery. More on the design: unit not given here.
The test system of test [5] is Rattus norvegicus. Nature of the test: Decrease in arterial blood pressure in anesthetized rats at 2.5 mg/kg intravenous femoral injection. The format is functional, Artery. More on the design: unit not given here.
For test [6], the system named is Rattus norvegicus. Kind of test: Decrease in arterial blood pressure in anesthetized rats at 30 mg/kg intravenous femoral injection. It counts as functional, Artery.
Test [7] deals with Heart phosphodiesterase (Bos taurus) (UniProt Q01061+P14100+E1BN64). Nature of the test: Inhibition of bovine heart cAMP-phosphodiesterase relative to theophylline (Insoluble). It counts as protein assay. The essentials: as §2
For test [8], the target named is T1, Heart phosphodiesterase. Nature of the test: Inhibition of bovine heart cAMP-phosphodiesterase (Insoluble). It counts as protein assay. The essentials:
as §1

The subject of test [9] is Rattus norvegicus. Nature of the test: Decrease in arterial blood pressure in anesthetized rats at 60 mg/kg intravenous femoral injection. The format is functional, Artery.
Test [10] deals with T1, Heart phosphodiesterase. Kind of test: Inhibition of bovine heart cAMP-phosphodiesterase with ethanol. It counts as protein assay. The procedure, abridged:
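Bovine heart PDE, Klee method with 1 μM [3H]cAMP as substrate. Compounds were predissolved in 95% EtOH, giving 2.5% ethanol final, then diluted in buffer. A theophylline control was run with ethanol present. […] I50 was taken where V0/V = 2 from a V0/V vs concentration plot. Each value averages two consecutive runs, done in duplicate or triplicate.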

Test [11] concerns Rattus norvegicus. Kind of test: Decrease in blood pressure at 15 mg/kg in rat. The format is functional. The procedure, abridged:
(§3)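 Male Sprague-Dawley rats (250–385 g), pentobarbital-anesthetized (50 mg/kg ip); right femoral artery cannulated for arterial pressure via transducer, left femoral vein for iv dosing. Each injection flushed with 0.3 mL saline, preceded by equal-volume saline control; 5-min intervals or until pressure returned to baseline. Fall in mean arterial pressure expressed relative to theophylline 2.5 mg/kg control in same animal; n determinations given.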

The subject of test [12] is Rattus norvegicus. Kind of test: Decrease in blood pressure at 2.5 mg/kg in rat. It counts as functional. The procedure, abridged: as §3
For test [13], the system named is Rattus norvegicus. Nature of the test: Decrease in blood pressure at 5 mg/kg in rat. The format is functional. The essentials: as §3

With `O=C1CC(=O)[n+]2ccsc2N1Cc1cccc(Cl)c1`, the I50 on Heart phosphodiesterase [1] stood at 308 µM. In addition, the Relative potency in the test filed under Bos taurus turned out to be 1.3.
For `CCC(C)C1C(=O)N(CC)c2scn[n+]2C1=O` (configuration not stated), in that order: 233 µM and 1.8.
With `CCCCN1C(=O)CC(=O)[n+]2ccsc21`, the “Mean arterial blood pressure” value is 1.2 with Rattus norvegicus [2]; 1.2 with Rattus norvegicus [3]; 0.6 in the test on Rattus norvegicus [4]; 0.9 with Rattus norvegicus [5]; 2.9 in the test on Rattus norvegicus [6].
Turning to `CCC1C(=O)N2N=CSC2=[N+](CC)C1=O` (configuration not stated), the I50 at Heart phosphodiesterase [1] worked out at 550 µM. Also, the “Mean arterial blood pressure” value in the test with Rattus norvegicus [2] is 0.7; in the test on Rattus norvegicus [3] it was 1.6; in the test on Rattus norvegicus [4] it was 0.6; in the test on Rattus norvegicus [5] it was 0.4. Moreover, the Relative potency in the test listed under Bos taurus worked out at 0.7.
The molecule `CC[N+]1=C2SC=NN2C(=O)C(C)C1=O` (configuration not stated) had an I50 at Heart phosphodiesterase [1] of 1160 µM. Moreover, the “Mean arterial blood pressure” value in the test on Rattus norvegicus [2] came to 1.2; in the test with Rattus norvegicus [3] it was 1.6; in the test on Rattus norvegicus [4], 2.2; in the test with Rattus norvegicus [5], 0.9; with Rattus norvegicus [6], 7.5. Besides, the Relative potency in the test listed under Bos taurus was 0.4.
On to `CCN1C(=O)C(CC(C)C)C(=O)[n+]2ncsc21` (configuration not stated), for which the I50 on Heart phosphodiesterase [1] stood at 154 µM. This molecule also returned a Relative potency in the test listed under Bos taurus of 2.7.
For `CCN1C(=O)C(C(C)C)C(=O)[n+]2ncsc21` (configuration not stated), in that order: 254 µM and 1.6.
The like results for `CC(C)Cn1c(=O)n(C)c(=O)c2nc[nH]c21` [ISOBUTYLMETHYLXANTHINE] were, in that order, 9.9 µM and 28.9.
`CCN1C(=O)C(Cc2ccc(OC)cc2)C(=O)[n+]2ncsc21` (configuration not stated): the Relative potency result in test [7] is listed as “Insoluble”. In addition, the I50 entry at Heart phosphodiesterase [8] was “Insoluble”.
In turn, `CCCC1C(=O)N(CC)c2scn[n+]2C1=O` (configuration not stated) gave an I50 at Heart phosphodiesterase [1] of 252 µM. Moreover, the Relative potency in the test filed under Bos taurus was found to be 1.6.
`CC[N+]1=C2SC=NN2C(=O)C(Cc2ccccc2)C1=O` (configuration not stated) showed an I50 at Heart phosphodiesterase [1] of 52 µM. For the same molecule, in the test listed under Bos taurus, the Relative potency turned out to be 7.9.
The like results for `CC1C(=O)N(Cc2cccc(Cl)c2)c2scc(-c3ccccc3)[n+]2C1=O` (configuration not stated) were, in that order, 152 µM and 2.7.
The like results for `CCC1C(=O)N(CC2CC2)c2scc(-c3ccccc3)[n+]2C1=O` (configuration not stated) were, in that order, 287 µM and 1.5.
For the molecule `CCN1C(=O)C(C)C(=O)[n+]2nc(C)sc21` (configuration not stated), the I50 on Heart phosphodiesterase [1] is 2453 µM. Besides, the “Mean arterial blood pressure” value in the test on Rattus norvegicus [2] was 0.5; in the test on Rattus norvegicus [3], 0.4; with Rattus norvegicus [4], 0.3; in the test with Rattus norvegicus [5], 0.2. The same molecule displayed a Relative potency in the test filed under Bos taurus of 0.1.
`CCC1C(=O)N(CC)c2scc(C)[n+]2C1=O` (configuration not stated) had an I50 on Heart phosphodiesterase [1] of 412 µM. The molecule also registered a Relative potency in the test filed under Bos taurus of 0.7.
The like results for `CCN1C(=O)C(c2ccccc2)C(=O)[n+]2ncsc21` (configuration not stated) were, in that order, 24 µM and 17.2.
The like results for `CC[N+]1=C2SC=NN2C(=O)CC1=O` were, in that order, 774 µM and 0.5.
Take `Cn1c(=O)c2[nH]cnc2n(C)c1=O`: the Relative potency in the test listed under Bos taurus worked out at 1.
Regarding `CCC1C(=O)N(CC)c2sc(C)n[n+]2C1=O` (configuration not stated), the I50 on Heart phosphodiesterase [1] turned out to be 1689 µM. Moreover, the “Mean arterial blood pressure” value in the test on Rattus norvegicus [2] was 0.3; in the test on Rattus norvegicus [3], 0.6; in the test with Rattus norvegicus [9] it was 1.9; in the test with Rattus norvegicus [4] it was 0.3; in the test on Rattus norvegicus [5], 0; in the test on Rattus norvegicus [6] it was 1.2. Moreover, the Relative potency in the test filed under Bos taurus turned out to be 0.2.
At Heart phosphodiesterase [1], `CCCCCC1C(=O)N(CC)c2scn[n+]2C1=O` (configuration not stated) had an I50 of 156 µM. The Relative potency in the test filed under Bos taurus was determined as 2.6.
For `CCc1n[n+]2c(s1)N(CC)C(=O)C(CC)C2=O` (configuration not stated), in that order: 1980 µM and 0.1.
The like results for `CCC1C(=O)N2C=CSC2=[N+](CC2CC2)C1=O` (configuration not stated) were, in that order, 396 µM and 0.7.
As for `Cn1c(=O)c2nc[nH]c2n(C)c1=O.O` [THEOPHYLLINE], the “Mean arterial blood pressure” value turned out to be 2.36 with Rattus norvegicus [2], 2.34 in the test on Rattus norvegicus [4] and 1 in the test on Rattus norvegicus [5]. At Heart phosphodiesterase [10], the I50 was 412 µM. The Blood pressure in the test on Rattus norvegicus [11] worked out at 31.9 mmHg; in the test with Rattus norvegicus [12] it was 13.5 mmHg; in the test on Rattus norvegicus [13], 31.6 mmHg.
On to `CCC1C(=O)N(CC)c2scc[n+]2C1=O` (configuration not stated), for which the I50 on Heart phosphodiesterase [1] is 858 µM. The “Mean arterial blood pressure” value was found to be 1.2 with Rattus norvegicus [2], 0.8 with Rattus norvegicus [3], 0.6 with Rattus norvegicus [4] and 0.3 in the test on Rattus norvegicus [5]. In the test listed under Bos taurus, this molecule yielded a Relative potency of 0.3.
Consider `CCN1C(=O)C(Cc2ccc(Cl)cc2)C(=O)[n+]2ncsc21` (configuration not stated), for which, at Heart phosphodiesterase [1], the I50 is 9.6 µM. In the test listed under Bos taurus, this molecule displayed a Relative potency of 42.9.
The like results for `CCc1n[n+]2c(s1)N(CC)C(=O)C(C)C2=O` (configuration not stated) were, in that order, 2411 µM and 0.1.
